SMILES strings stand for the structures.

Series [1] has as its system Mus musculus. As to the kind of experiment: Ratio of drug uptake in iv dosed Balb/C mouse brain at 2 to 30 mins. Type of series: ADME, organism-based. To be noted: in vivo. The method in brief:
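Wild-type mice received the 11C-labeled tracers i.v. Brain uptake was measured as %ID/g at 2 and 30 min post-injection, and the 2 min/30 min ratio was taken. Means ± sd, n = 4-5.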

Series [2] can be described thus: Lipophilicity, log P of the compound. Type of series: physicochemical. To be noted: octanol/water. The method in brief:
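Octanol–PBS partition (log Poct/PBS) measured on the N-11C-labeled radiotracers.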

The nature of series [3]: Displacement of [3H]PIB from human A-beta-40 peptide. The method in brief:
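Competition binding against [3H]PIB using precipitated synthetic Aβ(1-40) peptide aggregates. Ki derived from competition data.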

For series [4], the system named is Plasma. Description: Metabolic stability in Balb/C mouse plasma assessed as radioactivity. Type of series: ADME, cell-free.

For `[11CH3]Nc1ccc(-c2nc3cc(F)ccc3s2)cc1Br`, the Ratio in series [1] is listed as 2.5. For the same compound, the logP in series [2] was determined as 4.18. The same compound returned a Ki in series [3] of 1.3 nM. Besides, the t1/2 in series [4] is given as 7.2 min.

Regarding `[11CH3]Nc1ccc(-c2nc3cc(F)ccc3s2)cc1`, the Ratio in series [1] came to 2.5. Besides, in series [2], the logP turned out to be 3.27. The same compound yielded a Ki in series [3] of 12.4 nM. For the same compound, the t1/2 in series [4] is 6.8 min.

Consider `Cc1cc(-c2nc3cc(F)ccc3s2)ccc1N[11CH3]`, for which the Ratio in series [1] is 6.3. In series [2], the logP was determined as 2.93. In addition, in series [3], the Ki was determined as 8.4 nM. Moreover, in series [4], the t1/2 amounted to 14.3 min.

With `[11CH3]Nc1ccc(-c2nc3cc(F)ccc3s2)cc1Cl`, in series [1], the Ratio is listed as 9.8. In series [2], this compound displayed a logP of 2.81. In series [3], this compound yielded a Ki of 3.4 nM. Moreover, the t1/2 in series [4] turned out to be 22.1 min.

As to `Cc1cc(-c2nc3ccccc3s2)ccc1N[11CH3]`, the Ratio in series [1] is recorded as 2.8. Besides, the log partition coefficient (logP) in series [2] is 3.36. For the same compound, the Ki in series [3] worked out at 4.4 nM. The t1/2 in series [4] came out at 7.5 min.

On to `[11CH3]Nc1ccc(-c2nc3ccccc3s2)cc1F`, for which the Ratio in series [1] is on record as 3.1. The logP in series [2] is 3.05. Moreover, the affinity in series [3], expressed as Ki, was 6.8 nM. Also, the t1/2 in series [4] was determined as 8.4 min.

(Values after ChEMBL document CHEMBL1142954, “Metabolically stabilized benzothiazoles for imaging of amyloid plaques” (J Med Chem, 2007).)
